Experiment [1] deals with T1, Serine protease SplB (Staphylococcus aureus) (UniProt Q53781).
T1 sequence (whole entry): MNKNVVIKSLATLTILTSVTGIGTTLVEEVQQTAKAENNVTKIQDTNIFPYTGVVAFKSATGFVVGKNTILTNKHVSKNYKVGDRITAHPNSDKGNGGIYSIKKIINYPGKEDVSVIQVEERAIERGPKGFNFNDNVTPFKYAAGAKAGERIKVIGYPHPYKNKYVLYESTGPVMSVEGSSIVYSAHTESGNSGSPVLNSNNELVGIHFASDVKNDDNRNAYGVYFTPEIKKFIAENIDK
Kind of experiment: Ratio of rate of irreversible step k2 to Ki for Staphylococcus aureus SplB using fluorogenic […] as substrate up to 200 uM by spectrofluorometry. Summed up:
(§1)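 Enzyme added to substrate plus excess inhibitor in 0.1 M Tris-HCl, 0.01% Triton X-100, pH 7.6, 37 °C; SplB at 100 nM. Ac-Trp-Glu-Leu-Gln-ACC read at Ex 355/Em 460 nm. Pseudo-first-order k_obs taken from progress curves; k2/Ki fitted using substrate Km.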

In experiment [2] the target is T1, Serine protease SplB (Staphylococcus aureus). As to the kind of experiment: Inhibition of Staphylococcus aureus SplB using fluorogenic […] as substrate up to 200 uM by spectrofluorometry. Summed up: as §1
A short description of experiment [3]: Inhibition of subtilisin using fluorogenic Suc-Ala-Ala-Pro-Phe-AMC as substrate by spectrofluorometry. Summed up: (§2)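 Run in 0.1 M HEPES, 0.5 M NaCl, 0.03% Triton X-100, pH 7.5, 37 °C, with chymotrypsin at 3 nM or subtilisin at 5 nM. Enzyme added to Suc-Ala-Ala-Pro-Phe-AMC plus excess inhibitor, read at Ex 350/Em 460 nm. k_obs taken from progress curves; k2/Ki derived via a Km-corrected irreversible-inhibition model.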

The nature of experiment [4]: Ratio of rate of irreversible step k2 to Ki for subtilisin using fluorogenic Suc-Ala-Ala-Pro-Phe-AMC as substrate by spectrofluorometry. In outline: as §2
Experiment [5] can be described thus: Inhibition of chymotrypsin using fluorogenic Suc-Ala-Ala-Pro-Phe-AMC as substrate by spectrofluorometry. In outline:
as §2

Experiment [6] can be described thus: Ratio of rate of irreversible step k2 to Ki for chymotrypsin using fluorogenic Suc-Ala-Ala-Pro-Phe-AMC as substrate by spectrofluorometry. In outline:
as §2

The target in experiment [7] is T2, Serine protease SplB (Staphylococcus aureus, UniProt Q53781).
T2 sequence (Q53781 whole entry): T1 sequence (whole entry)
As to the kind of experiment: Inhibition of Staphylococcus aureus SplB using fluorogenic […] as substrate by spectrofluorometry. In outline:
as §1

SMILES strings stand for the structures. pKi: −log10 of the molar value. Active and inactive are the calls of the source. No cut-off for these calls is given here.

For `COc1ccc(OP(=O)(Oc2ccc(OC)cc2)C(CCC(N)=O)NC(=O)OCc2ccccc2)cc1` (racemic), the Ratio is less than 10 M⁻¹ s⁻¹ in experiment [1], 33 M⁻¹ s⁻¹ in experiment [4] and less than 10 M⁻¹ s⁻¹ in experiment [6]. Further, in experiment [2], the inhibition result was “inactive”. Besides, the negative-log Ki (pKi) (commonly −log10 of the Ki, conventionally taken in molar units) in experiment [3] is 3.95; in experiment [5], less than 3.70; in experiment [7] it was less than 3.70.

Take `NC(=O)CCC(NC(=O)OCc1ccccc1)P(=O)(Oc1ccccc1)Oc1ccccc1` (racemic): the Ratio in experiment [1], in experiment [4] and in experiment [6] was less than 10 M⁻¹ s⁻¹ throughout. Further, the inhibition entry in experiment [2] is “inactive”. Moreover, the pKi in experiment [3], in experiment [5] and in experiment [7] was less than 3.70 throughout.

Consider `CC(C)(C)c1ccc(OP(=O)(Oc2ccc(C(C)(C)C)cc2)C(CCC(N)=O)NC(=O)OCc2ccccc2)cc1` (racemic), for which the Ratio in experiment [1], in experiment [4] and in experiment [6] was less than 10 M⁻¹ s⁻¹ each time. Further, in experiment [2], the inhibition result was “inactive”. Further, the negative logarithm of the Ki (pKi) in experiment [3], in experiment [5] and in experiment [7] was less than 3.70 throughout.

For the compound `CC(C)CC(NC(=O)OCc1ccccc1)C(=O)NC(CCC(N)=O)P(=O)(Oc1ccccc1)Oc1ccccc1` (mixture of isomers), the Ratio in experiment [1], in experiment [4] and in experiment [6] was less than 10 M⁻¹ s⁻¹ each time. Moreover, the inhibition result in experiment [2] was “inactive”. The pKi in experiment [3], in experiment [5] and in experiment [7] was less than 3.70 in each case.

In the case of `CCc1ccc(OP(=O)(Oc2ccc(CC)cc2)C(CCC(N)=O)NC(=O)C(CC(C)C)NC(=O)OCc2ccccc2)cc1` (mixture of isomers), the Ratio in experiment [1], in experiment [4] and in experiment [6] was less than 10 M⁻¹ s⁻¹ in each case. Also, the inhibition result in experiment [2] is “inactive”. Moreover, the pKi in experiment [3], in experiment [5] and in experiment [7] was less than 3.70 throughout.

For the compound `CC(C)CC(NC(=O)OCc1ccccc1)C(=O)NC(CCC(N)=O)P(=O)(Oc1ccc(C(C)(C)C)cc1)Oc1ccc(C(C)(C)C)cc1` (racemic), the Ratio in experiment [1], in experiment [4] and in experiment [6] was less than 10 M⁻¹ s⁻¹ in each case. Moreover, in experiment [2], the inhibition entry was “inactive”. Also, the pKi in experiment [3], in experiment [5] and in experiment [7] was less than 3.70 in each case.

In the case of `COc1ccc(OP(=O)(Oc2ccc(OC)cc2)C(CCC(N)=O)NC(=O)C(CC(C)C)NC(=O)OCc2ccccc2)cc1` (mixture of isomers), the Ratio was less than 10 M⁻¹ s⁻¹ in experiment [1], 57 M⁻¹ s⁻¹ in experiment [4] and less than 10 M⁻¹ s⁻¹ in experiment [6]. Besides, in experiment [2], the inhibition entry is “inactive”. Also, the negative-log Ki (pKi) was 4.46 in experiment [3], less than 3.70 in experiment [5] and less than 3.70 in experiment [7].

On to `CCc1ccc(OP(=O)(Oc2ccc(CC)cc2)C(CCC(N)=O)NC(=O)OCc2ccccc2)cc1` (racemic), for which the Ratio in experiment [1], in experiment [4] and in experiment [6] was less than 10 M⁻¹ s⁻¹ each time. Also, the inhibition entry in experiment [2] was “inactive”. Further, the pKi in experiment [3], in experiment [5] and in experiment [7] was less than 3.70 throughout.

For the origin of these results see ChEMBL document CHEMBL2163303, “The development of first Staphylococcus aureus SplB protease inhibitors: phosphonic analogues of glutamine” (Bioorg Med Chem Lett, 2012).
